Experimental data from different studies.
Protocols differ between the studies behind these lines.
Cell line: PANC-1
Effect on: cell growth or viability

CC(C)C[C@H](NC(=O)[C@H](Cc1ccccc1)NC(=O)c1cnccn1)B(O)O gave an IC50 of 0.01 µM (ATP luminescence).
CC(=O)c1ccc(N=Nc2c(C(=O)O)cc(O)c(O)c2O)cc1 gave an IC50 of 12.7 µM (MTT).
The IC50 of COc1cccc2c1C(=O)c1c(O)c3c(c(O)c1C2=O)C[C@@](O)(C(=O)CO)C[C@@H]3O[C@H]1C[C@H](N)[C@H](O)[C@H](C)O1 is reported as 0.53 µM (WST-1; 72 h).
COc1ccc(C(=O)O[C@@H]2CN3Cc4c(cc5c(c4OC)OCO5)[C@@]24C=C[C@H](OC)C[C@@H]34)cc1 gave an IC50 of > 10 µM (WST-1).
COc1cc(Nc2nccc(-c3cnn4nc(OC)ccc34)n2)cc(C(F)(F)F)c1 has an IC50 of 0.76 µM (ATP luminescence).
COc1c2c(cc3c1OCO3)[C@]13C=C[C@H](OC)C[C@H]1N(C2)C[C@H]3OC(=O)c1cccc(C)c1 has an IC50 of > 10 µM (WST-1).
For CCN(CC)CCCC(C)Nc1cnc(C(=O)Nc2cc(F)cc3cccnc23)cn1 (centres unmarked), the IC50 was 7.2 µM (MTT).
Cc1ncsc1-c1ccc(CNC(=O)[C@@H]2C[C@@H](O)CN2C(=O)[C@@H](NC(=O)CCCCCCCCCCCC(=O)NCCCCC#Cc2cccc(-c3nn(-c4nc(C(=O)O)cs4)c(CC4CC4)c3Cc3ccc(S(N)(=O)=O)cc3)c2)C(C)(C)C)cc1 gave a GI50 of 16.1 µM (CCK-8; 72 h).
O=C(O)/C=C/c1ccc(O)c(O)c1 has an IC50 of 4.1 µM (MTT).
CNc1ncc2cc(-c3ccc(-c4cccc(C)n4)cc3Cl)c(=O)n(C[C@H]3OC[C@H](N)CO3)c2n1 gave an IC50 of 23.2 µM (MTT; 24 h).
O=C(O)c1cc(O)c(O)c(O)c1 gave an IC50 of 17.9 µM (MTT).
With COc1cccc(C(=O)O[C@@H]2CN3Cc4c(cc5c(c4OC)OCO5)[C@@]24C=C[C@H](OC)C[C@@H]34)c1 the IC50 was 8.7 µM (WST-1).
The IC50 of CC(=O)c1ccc(/N=N/c2cc(/C=C/C(=O)O)ccc2O)cc1 is reported as > 50 µM (MTT).
Cc1ccc2[nH]c(=O)c3cc(C(=O)NCCCN(C)Cc4ccccc4)sc3c2c1 gave an IC50 of 16.8 µM (MTT; 24 h).
